According to ChEMBL document CHEMBL3797032, “Synthesis and in vitro growth inhibitory activity of novel silyl- and trityl-modified nucleosides” (Bioorg Med Chem, 2016):

Experiments:
[1] = Growth inhibition of human U373 cells assessed as reduction in cell viability incubated for 72 hrs by MTT assay; assay type: functional, U-373MG ATCC; details: U373 MG
Method in brief: (§1)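 Glioma cells grown adherent: Hs683 in DMEM + 5–10% FBS, U373 in Earle's MEM + 10% FBS and 1 mM sodium pyruvate; trypan blue viability check before use. Exposed for 72 h to 0.01–100 μM, narciclasine as positive control. MTT read-out with formazan dissolved in DMSO; GI50 is the concentration giving 50% growth reduction versus untreated controls.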

[2] = Growth inhibition of human Hs683 cells assessed as reduction in cell viability incubated for 72 hrs by MTT assay; assay type: functional; details: Hs 683, 72 h; method in brief: as §1
K562 = test: Growth inhibition of human K562 cells assessed as cell viability at 100 uM incubated for 24 hrs by MTT assay; assay type: functional; details: K562, 24 h, read-out: Activity
Method in brief: (§2)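 Leukemic lines (HL-60, K562, Jurkat) grown in suspension in RPMI-1640 + 10% heat-inactivated FBS. Colorectal HT-29 and Caco-2 grown adherent in DMEM + 5–10% FBS. Cells kept at 37 °C, 5% CO2, and checked for viability by trypan blue before use. Single final concentration 100 μM for 24 h at 37 °C, camptothecin as positive control. MTT read-out with formazan dissolved in DMSO; viability expressed relative to untreated control set at 100%.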

Jurkat = test: Growth inhibition of human Jurkat cells assessed as cell viability at 100 uM incubated for 24 hrs by MTT assay; assay type: functional; details: read-out: Activity; method in brief: as §2
[3] = Growth inhibition of human HL60 cells assessed as cell viability at 100 uM incubated for 24 hrs by MTT assay; assay type: functional; details: HL-60, 24 h, read-out: Activity; method in brief: as §2
[4] = Growth inhibition of human WBC cells assessed as cell viability at 100 uM incubated for 24 hrs by MTT assay; assay type: cell-based; details: WBC cells (white blood cells), read-out: Activity
Method in brief: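 Freshly isolated human peripheral leucocytes from volunteers, exposed at a single final concentration of 100 μM for 24 h, camptothecin as comparator. Viability read by MTT assay with formazan dissolved in DMSO.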

HT-29 = test: Growth inhibition of human HT-29 cells assessed as cell viability at 100 uM incubated for 24 hrs by MTT assay; assay type: functional; details: HT-29, 24 h, read-out: Activity; method in brief: as §2
[5] = Growth inhibition of human Caco2 cells assessed as cell viability at 100 uM incubated for 24 hrs by MTT assay; assay type: functional; details: Caco-2, 24 h, read-out: Activity; method in brief: as §2

Compound: CC(C)(C)[Si](C)(C)OC[C@H]1O[C@@H](n2ccc(=O)[nH]c2=O)[C@H](O)[C@@H]1O
- GI50 [1]: 71 µM
- GI50 [2]: 84 µM

Compound: CC(C)(C)[Si](OC[C@H]1O[C@@H](n2cnc3c(N)ncnc32)[C@H](O)[C@@H]1O)(c1ccccc1)c1ccccc1
- viability at 100 µM (K562): 45.5%
- viability at 100 µM (Jurkat): 18.3%
- GI50 [1]: 44 µM
- viability at 100 µM [3]: 27.9%
- viability at 24 h, 100 µM [4]: 59.3%
- viability at 100 µM (HT-29): > 50%
- viability at 100 µM [5]: > 50%
- GI50 [2]: 46 µM

Compound: COc1ccc(C(OC[C@H]2O[C@@H](n3ccc(=O)n(C(=O)c4ccccc4)c3=O)[C@H](OC(C)=O)[C@@H]2OC(C)=O)(c2ccccc2)c2ccc(OC)cc2)cc1
- GI50 [1]: 39 µM
- GI50 [2]: 44 µM

Compound: CC(=O)O[C@@H]1[C@H](OC(C)=O)[C@@H](CO[Si](c2ccccc2)(c2ccccc2)C(C)(C)C)O[C@H]1n1ccc(=O)[nH]c1=O
- viability at 100 µM (K562): 35.5%
- viability at 100 µM (Jurkat): > 50%
- GI50 [1]: 32 µM
- viability at 100 µM [3]: 11.2%
- viability at 24 h, 100 µM [4]: 100%
- viability at 100 µM (HT-29): > 50%
- viability at 100 µM [5]: > 50%
- GI50 [2]: 29 µM

Compound: CC(C)(C)[Si](OC[C@H]1O[C@@H](n2ccc(N)nc2=O)[C@H](O)[C@@H]1O)(c1ccccc1)c1ccccc1
- viability at 100 µM (K562): 35.6%
- viability at 100 µM (Jurkat): 16%
- GI50 [1]: 28 µM
- viability at 100 µM [3]: 26%
- viability at 24 h, 100 µM [4]: 100%
- viability at 100 µM (HT-29): 25.6%
- viability at 100 µM [5]: 37.2%
- GI50 [2]: 40 µM

Compound: COc1ccc(C(OC[C@H]2O[C@@H](n3ccc(=O)[nH]c3=O)[C@H](O)[C@@H]2O)(c2ccccc2)c2ccc(OC)cc2)cc1
- viability at 100 µM (K562): 8.3%
- viability at 100 µM (Jurkat): 5.2%
- GI50 [1]: 40 µM
- viability at 100 µM [3]: 6.5%
- viability at 24 h, 100 µM [4]: 82.7%
- viability at 100 µM (HT-29): 27.8%
- viability at 100 µM [5]: 26.1%
- GI50 [2]: 39 µM

Compound: CC(=O)O[C@@H]1[C@H](OC(C)=O)[C@@H](CO[Si](c2ccccc2)(c2ccccc2)C(C)(C)C)O[C@H]1n1ccc(=O)n(C(=O)c2ccccc2)c1=O
- GI50 [1]: 26 µM
- GI50 [2]: 35 µM

Compound: Cc1cn([C@@H]2O[C@H](CO[Si](C)(C)C(C)(C)C(C)C)[C@@H](O)[C@H]2O)c(=O)[nH]c1=O
- GI50 [1]: 68 µM
- GI50 [2]: 64 µM

Compound: CC(C)[Si]1(C(C)C)OC[C@H]2O[C@@H](n3ccc(=O)[nH]c3=O)C(=O)[C@@H]2O[Si](C(C)C)(C(C)C)O1
- GI50 [1]: 71 µM
- GI50 [2]: 70 µM

Compound: Cc1cn([C@@H]2O[C@@H]3CO[Si](C(C)C)(C(C)C)O[Si](C(C)C)(C(C)C)O[C@H]3[C@H]2O)c(=O)[nH]c1=O
- GI50 [1]: 87 µM
- GI50 [2]: 91 µM

Compound: Cc1cn([C@@H]2O[C@H](CO[Si](c3ccccc3)(c3ccccc3)C(C)(C)C)[C@@H](O)[C@H]2O)c(=O)[nH]c1=O
- GI50 [1]: 25 µM
- GI50 [2]: 27 µM

Compound: CC(C)[Si]1(C(C)C)OC[C@H]2O[C@@H](n3ccc(=O)[nH]c3=O)[C@H](O)[C@@H]2O[Si](C(C)C)(C(C)C)O1
- GI50 [1]: 81 µM
- GI50 [2]: 83 µM

Compound: COc1ccc(C(OC[C@H]2O[C@@H](n3ccc(=O)[nH]c3=O)[C@H](OC(C)=O)[C@@H]2OC(C)=O)(c2ccccc2)c2ccc(OC)cc2)cc1
- viability at 100 µM (K562): > 50%
- viability at 100 µM (Jurkat): > 50%
- GI50 [1]: 40 µM
- viability at 100 µM [3]: > 50%
- viability at 24 h, 100 µM [4]: 100%
- viability at 100 µM (HT-29): > 50%
- viability at 100 µM [5]: > 50%
- GI50 [2]: 28 µM

Compound: CC(C)C(C)(C)[Si](C)(C)OC[C@H]1O[C@@H](n2ccc(=O)[nH]c2=O)[C@H](O)[C@@H]1O
- GI50 [1]: > 100 µM
- GI50 [2]: > 100 µM

Compound: CC(C)(C)[Si](OC[C@H]1O[C@@H](n2ccc(=O)[nH]c2=O)[C@H](O)[C@@H]1O)(c1ccccc1)c1ccccc1
- viability at 100 µM (K562): 9.4%
- viability at 100 µM (Jurkat): 6.3%
- GI50 [1]: 36 µM
- viability at 100 µM [3]: 5.6%
- viability at 24 h, 100 µM [4]: 61.5%
- viability at 100 µM (HT-29): 29.4%
- viability at 100 µM [5]: 37.4%
- GI50 [2]: 35 µM

Compound: Cc1cn([C@@H]2O[C@H](CO[Si](C)(C)C(C)(C)C)[C@@H](O)[C@H]2O)c(=O)[nH]c1=O
- GI50 [1]: > 100 µM
- GI50 [2]: 77 µM

Compound: CC(C)[Si]1(C(C)C)OC[C@H]2O[C@@H](n3ccc(=O)n(C(=O)c4ccccc4)c3=O)[C@H](O)[C@@H]2O[Si](C(C)C)(C(C)C)O1
- GI50 [1]: 29 µM
- GI50 [2]: 29 µM

Compound: CC[C@@]1(O)C(=O)OCc2c1cc1n(c2=O)Cc2cc3ccccc3nc2-1 [CAMPTOTHECIN]
- viability at 100 µM (K562): 39.6%
- viability at 100 µM (Jurkat): 8.9%
- viability at 100 µM [3]: 23.4%
- viability at 24 h, 100 µM [4]: 34.6%
- viability at 100 µM (HT-29): 11.4%
- viability at 100 µM [5]: 12.8%

Compound: O=C1N[C@@H]2C(=C[C@H](O)[C@@H](O)[C@H]2O)c2cc3c(c(O)c21)OCO3 [NARCICLASINE]
- GI50 [1]: 0.029 µM
- GI50 [2]: 0.04 µM
